ChEMBL document CHEMBL6134795, “Mannich reaction mediated derivatization of chromones and their biological evaluations as putative multipotent ligands for the treatment of Alzheimer's disease” (RSC Med Chem, 2024)
Active and inactive are the calls of the source. The calls are words filed in the database; no cut-off is given here.

Columns and labels:
[1] = target: Amyloid-beta precursor protein (Homo sapiens) (UniProt P05067); experiment: Inhibition of self-induced amyloid beta (1 to 42 residues) (unknown origin) aggregation at 20 uM incubated at 48 hrs by fluorimetry-based thioflavin T assay
In short: (§1)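 Aβ1-42 pretreated with HFIP (1 mg mL−1) and dried, then incubated with compound (20 μM) at 37 °C for 24 h; an aliquot transferred and incubated further to 48 h. Glycine–NaOH buffer pH 8.0 with 5 μM ThT added; fluorescence read at 440–485 nm. % inhibition calculated against the Aβ-only control taken as 0%.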

Cholinesterase [2] = target: T1, Cholinesterase (Homo sapiens, UniProt P06276); experiment: Inhibition of recombinant BuChE (unknown origin) using BTCI as substrate at 20 uM preincubated for 30 mins followed by substrate addition by TECAN multiplate reader analysis relative to control
In short: (§2)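 Ellman method as for AChE, using butyrylcholinesterase with BTCI as substrate. Enzyme and compound preincubated 30 min at 37 °C in a CO2 incubator, then DTNB and BTCI added; absorbance read at 417 nm. Screening at 20 μM as % inhibition; IC50 for compounds exceeding 50% inhibition at 20 μM. Triplicate.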

[3] = target: T2, Amine oxidase [flavin-containing] B (Homo sapiens, UniProt P27338); experiment: Inhibition of recombinant MAO-B (unknown origin) at 20 uM preincubated for 30 mins followed substrate addition by Amplex Red reagent based fluorescence analysis relative to control
T2 sequence (P27338 whole entry): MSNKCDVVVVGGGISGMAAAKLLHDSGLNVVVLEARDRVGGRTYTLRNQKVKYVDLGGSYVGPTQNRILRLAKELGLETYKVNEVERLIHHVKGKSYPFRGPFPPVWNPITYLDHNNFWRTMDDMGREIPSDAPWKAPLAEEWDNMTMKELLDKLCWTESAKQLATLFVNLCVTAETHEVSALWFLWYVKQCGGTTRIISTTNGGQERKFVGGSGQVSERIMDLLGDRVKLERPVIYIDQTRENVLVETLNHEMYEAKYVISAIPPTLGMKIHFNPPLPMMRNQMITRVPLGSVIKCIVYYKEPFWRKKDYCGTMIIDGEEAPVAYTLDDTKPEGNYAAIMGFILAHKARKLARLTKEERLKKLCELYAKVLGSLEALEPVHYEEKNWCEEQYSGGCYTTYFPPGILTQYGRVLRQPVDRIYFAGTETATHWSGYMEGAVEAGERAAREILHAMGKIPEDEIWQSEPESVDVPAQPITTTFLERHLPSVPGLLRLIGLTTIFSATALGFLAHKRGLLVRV
In short: (§3)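 Recombinant MAO enzyme preincubated with compound 30 min at 37 °C; substrate, HRP and Amplex Red working solution then added; H2O2 formation read at 37 °C by fluorescence, ex 545/em 590 nm. Screening at 20 μM as % inhibition versus control; IC50 only for compounds above 50% inhibition at 20 μM; triplicate (n = 3).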

[4] = target: Amyloid-beta precursor protein (Homo sapiens) (UniProt P05067); experiment: Inhibition of self-induced amyloid beta (1 to 42 residues) (unknown origin) aggregation at 20 uM incubated at 24 hrs by fluorimetry-based thioflavin T assay; in short: as §1
[5] = target: T3, Amine oxidase [flavin-containing] A (Homo sapiens, UniProt P21397); experiment: Inhibition of recombinant MAO-A (unknown origin) at 20 uM preincubated for 30 mins followed substrate addition by Amplex Red reagent based fluorescence analysis relative to control; in short: as §3
T3 sequence (P21397 whole entry): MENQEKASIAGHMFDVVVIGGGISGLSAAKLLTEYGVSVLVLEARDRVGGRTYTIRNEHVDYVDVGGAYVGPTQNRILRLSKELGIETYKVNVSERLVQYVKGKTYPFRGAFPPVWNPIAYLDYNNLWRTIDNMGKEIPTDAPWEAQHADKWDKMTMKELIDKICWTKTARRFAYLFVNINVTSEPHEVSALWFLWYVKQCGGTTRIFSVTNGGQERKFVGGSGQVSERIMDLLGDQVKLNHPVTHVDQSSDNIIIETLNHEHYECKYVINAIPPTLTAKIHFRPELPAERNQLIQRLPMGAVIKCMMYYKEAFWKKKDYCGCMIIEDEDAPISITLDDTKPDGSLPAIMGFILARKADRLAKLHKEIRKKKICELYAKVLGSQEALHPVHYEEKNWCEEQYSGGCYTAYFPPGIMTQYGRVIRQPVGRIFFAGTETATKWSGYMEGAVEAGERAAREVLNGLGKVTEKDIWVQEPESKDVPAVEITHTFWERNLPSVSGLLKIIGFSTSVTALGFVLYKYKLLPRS

[6] = target: T2, Amine oxidase [flavin-containing] B; experiment: Reversible inhibition of MAO-B (unknown origin) assessed as residual activity at 10 times IC50 incubated for 30 mins by dilution method relative to control; conditions: 0.5 h
[7] = target: T2, Amine oxidase [flavin-containing] B; experiment: Reversible inhibition of MAO-B (unknown origin) assessed as residual activity at 0.1 times IC50 incubated for 30 mins by dilution method relative to control; conditions: 0.5 h
SH-SY5Y [8] = experiment: Neuroprotective activity against 6-OHDA-induced cytotoxicity in human SH-SY5Y cells assessed as cell viability at 5 uM incubated for 24 hrs followed by exposure to 6-OHDA by MTT assay relative to control; format: functional; conditions: read-out: Activity
In short: (§4)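 SH-SY5Y cells treated with compound (1, 5, 25 μM) and challenged with 6-OHDA; cultured 24 h at 37 °C under humidified 5% CO2. Viability measured by MTT as formazan absorbance at 594 nm and expressed relative to control.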

SH-SY5Y [9] = experiment: Cytotoxicity against human SH-SY5Y cells assessed as reduction in cell viability at 1 to 25 uM by MTT assay; format: functional, cell-based; conditions: dose 1-25 µM
In short: (§5)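 SH-SY5Y cells (DMEM/F-12 with 10% FBS, 1% horse serum, 1% penicillin) preincubated 24 h with compound at 1, 5 or 25 μM; MTT converted to formazan, solubilised in DMSO, absorbance read at 595 nm; viability expressed as percentage of untreated control.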

SH-SY5Y [10] = experiment: Inhibition of ROS production in human SH-SY5Y cells assessed as intracellular ROS level at 25 uM incubated for 24 hrs by DCF-DA staining based fluorescence analysis relative to control; format: functional
In short: (§6)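 Cultured SH-SY5Y cells exposed to compound (1, 5, 25 μM) for 24 h; intracellular ROS detected with DCF-DA, which is converted to fluorescent 2,7-DCF, read at ex 478/em 518 nm. Inhibition is expressed relative to control. Mean ± SD of triplicate or more independent experiments.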

SH-SY5Y [11] = experiment: Cytotoxicity against human SH-SY5Y cells assessed as cell viability at 25 uM by MTT assay relative to control; format: functional; conditions: read-out: Activity; in short: as §5
[12] = target: T2, Amine oxidase [flavin-containing] B; experiment: Reversible inhibition of MAO-B (unknown origin) assessed as residual activity at 100 times IC50 incubated for 30 mins by dilution method relative to control; conditions: 0.5 h
Acetylcholinesterase [13] = target: T4, Acetylcholinesterase (Homo sapiens, UniProt P22303); experiment: Reversible inhibition of AChE (unknown origin) assessed as residual activity at 0.1 times IC50 incubated for 30 mins by dilution method relative to control
In short: (§7)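 Samples then diluted 100-fold with substrate, giving final inhibitor levels of 0.1× and 1× IC50. Recovered activity measured relative to control; triplicate.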

SH-SY5Y [14] = experiment: Cytotoxicity against human SH-SY5Y cells assessed as cell viability at 5 uM by MTT assay relative to control; format: functional; conditions: read-out: Activity; in short: as §5
SH-SY5Y [15] = experiment: Inhibition of ROS production in human SH-SY5Y cells assessed as intracellular ROS level at 5 uM incubated for 24 hrs by DCF-DA staining based fluorescence analysis relative to control; format: functional; in short: as §6
SH-SY5Y [16] = experiment: Neuroprotective activity against 6-OHDA-induced cytotoxicity in human SH-SY5Y cells assessed as cell viability at 25 uM incubated for 24 hrs followed by exposure to 6-OHDA by MTT assay relative to control; format: functional; conditions: read-out: Activity; in short: as §4
Acetylcholinesterase [17] = target: T4, Acetylcholinesterase; experiment: Reversible inhibition of AChE (unknown origin) assessed as residual activity at 100 times IC50 incubated for 30 mins by dilution method relative to control; in short: as §7
Acetylcholinesterase [18] = target: T4, Acetylcholinesterase; experiment: Reversible inhibition of AChE (unknown origin) assessed as residual activity at 1 times IC50 incubated for 30 mins by dilution method relative to control; in short: as §7
Acetylcholinesterase [19] = target: T4, Acetylcholinesterase; experiment: Reversible inhibition of AChE (unknown origin) assessed as residual activity at 10 times IC50 incubated for 30 mins by dilution method relative to control; in short: as §7
[20] = target: T2, Amine oxidase [flavin-containing] B; experiment: Inhibition of recombinant MAO-B (unknown origin) preincubated for 30 mins followed substrate addition by Amplex Red reagent based fluorescence analysis
Cholinesterase [21] = target: T1, Cholinesterase; experiment: Inhibition of recombinant BuChE (unknown origin) using BTCI as substrate preincubated for 30 mins followed by substrate addition by TECAN multiplate reader analysis; in short: as §2
SH-SY5Y [22] = experiment: Neuroprotective activity against 6-OHDA-induced cytotoxicity in human SH-SY5Y cells assessed as cell viability at 1 uM incubated for 24 hrs followed by exposure to 6-OHDA by MTT assay relative to control; format: functional; conditions: read-out: Activity; in short: as §4
SH-SY5Y [23] = experiment: Inhibition of ROS production in human SH-SY5Y cells assessed as intracellular ROS level at 1 uM incubated for 24 hrs by DCF-DA staining based fluorescence analysis relative to control; format: functional; in short: as §6
SH-SY5Y [24] = experiment: Cytotoxicity against human SH-SY5Y cells assessed as cell viability at 1 uM by MTT assay relative to control; format: functional; conditions: read-out: Activity; in short: as §5
[25] = target: T2, Amine oxidase [flavin-containing] B; experiment: Reversible inhibition of MAO-B (unknown origin) assessed as residual activity at 1 times IC50 incubated for 30 mins by dilution method relative to control; conditions: 0.5 h
Acetylcholinesterase [26] = target: T4, Acetylcholinesterase; experiment: Inhibition of AChE (unknown origin)
In short: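 Recombinant AChE (0.5 U ml-1) preincubated with compound for 30 min at 37 °C in a CO2 incubator. DTNB and acetylthiocholine substrate (AChSI) then added, and absorbance read at 417 nm. Screening at 20 μM as % inhibition; IC50 determined for compounds giving over 50% inhibition at 20 μM. Run in triplicate.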

Cholinesterase [27] = target: T1, Cholinesterase; experiment: Inhibition of BuChE (unknown origin); in short: as §2
[28] = target: T2, Amine oxidase [flavin-containing] B; experiment: Inhibition of MAO-B (unknown origin)
[29] = target: Amyloid-beta precursor protein (Homo sapiens) (UniProt P05067); experiment: Inhibition of self-induced amyloid beta (1 to 42 residues) (unknown origin) aggregation assessed as reduction in plaques formation measured after 72 hrs by FE-SEM analysis
In short: (§8)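 HFIP-pretreated Aβ1-42 incubated with or without inhibitor for 72 h; samples placed on carbon-coated copper grids, dried 1 h at 37 °C, imaged by FE-SEM. Glycine–NaOH buffer served as blank and Aβ alone as control.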

[30] = target: Amyloid-beta precursor protein (Homo sapiens) (UniProt P05067); experiment: Inhibition of self-induced amyloid beta (1 to 42 residues) (unknown origin) aggregation assessed as reduction in fibrils formation measured after 72 hrs by FE-SEM analysis; in short: as §8

T4 sequence (P22303 whole entry): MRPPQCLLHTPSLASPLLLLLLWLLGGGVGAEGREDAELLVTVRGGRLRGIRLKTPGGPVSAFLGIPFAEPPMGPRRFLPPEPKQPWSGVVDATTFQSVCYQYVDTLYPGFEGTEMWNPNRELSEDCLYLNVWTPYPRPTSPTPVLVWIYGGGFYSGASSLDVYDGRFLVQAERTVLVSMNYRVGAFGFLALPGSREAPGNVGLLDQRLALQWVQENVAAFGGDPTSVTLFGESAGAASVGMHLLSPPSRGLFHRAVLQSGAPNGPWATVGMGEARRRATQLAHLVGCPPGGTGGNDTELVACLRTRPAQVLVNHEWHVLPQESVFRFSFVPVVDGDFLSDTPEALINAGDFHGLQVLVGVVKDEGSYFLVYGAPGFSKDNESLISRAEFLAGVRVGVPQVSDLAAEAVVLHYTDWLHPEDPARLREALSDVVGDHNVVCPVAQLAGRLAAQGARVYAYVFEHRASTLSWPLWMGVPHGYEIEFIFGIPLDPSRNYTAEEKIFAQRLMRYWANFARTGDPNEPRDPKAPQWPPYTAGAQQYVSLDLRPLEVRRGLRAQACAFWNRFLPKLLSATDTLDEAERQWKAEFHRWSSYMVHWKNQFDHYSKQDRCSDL
T1 sequence (P06276 whole entry): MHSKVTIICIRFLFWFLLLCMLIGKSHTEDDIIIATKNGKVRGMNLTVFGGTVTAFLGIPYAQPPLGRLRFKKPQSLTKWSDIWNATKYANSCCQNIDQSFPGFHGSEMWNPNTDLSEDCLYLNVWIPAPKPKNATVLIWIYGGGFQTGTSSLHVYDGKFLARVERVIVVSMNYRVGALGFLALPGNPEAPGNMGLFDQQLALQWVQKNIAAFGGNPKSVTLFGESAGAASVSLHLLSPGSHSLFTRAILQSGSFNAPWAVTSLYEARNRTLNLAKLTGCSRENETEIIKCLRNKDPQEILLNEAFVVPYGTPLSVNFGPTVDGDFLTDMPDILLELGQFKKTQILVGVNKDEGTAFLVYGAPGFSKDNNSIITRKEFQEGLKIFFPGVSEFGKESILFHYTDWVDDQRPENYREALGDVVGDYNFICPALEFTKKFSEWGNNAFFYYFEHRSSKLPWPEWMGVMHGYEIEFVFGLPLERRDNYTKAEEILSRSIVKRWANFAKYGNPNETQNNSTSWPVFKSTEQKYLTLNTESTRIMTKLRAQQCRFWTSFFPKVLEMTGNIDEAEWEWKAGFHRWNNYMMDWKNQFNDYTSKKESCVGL
Amyloid-beta precursor protein (Homo sapiens), sequence (P05067 whole entry, the tested form may be a part): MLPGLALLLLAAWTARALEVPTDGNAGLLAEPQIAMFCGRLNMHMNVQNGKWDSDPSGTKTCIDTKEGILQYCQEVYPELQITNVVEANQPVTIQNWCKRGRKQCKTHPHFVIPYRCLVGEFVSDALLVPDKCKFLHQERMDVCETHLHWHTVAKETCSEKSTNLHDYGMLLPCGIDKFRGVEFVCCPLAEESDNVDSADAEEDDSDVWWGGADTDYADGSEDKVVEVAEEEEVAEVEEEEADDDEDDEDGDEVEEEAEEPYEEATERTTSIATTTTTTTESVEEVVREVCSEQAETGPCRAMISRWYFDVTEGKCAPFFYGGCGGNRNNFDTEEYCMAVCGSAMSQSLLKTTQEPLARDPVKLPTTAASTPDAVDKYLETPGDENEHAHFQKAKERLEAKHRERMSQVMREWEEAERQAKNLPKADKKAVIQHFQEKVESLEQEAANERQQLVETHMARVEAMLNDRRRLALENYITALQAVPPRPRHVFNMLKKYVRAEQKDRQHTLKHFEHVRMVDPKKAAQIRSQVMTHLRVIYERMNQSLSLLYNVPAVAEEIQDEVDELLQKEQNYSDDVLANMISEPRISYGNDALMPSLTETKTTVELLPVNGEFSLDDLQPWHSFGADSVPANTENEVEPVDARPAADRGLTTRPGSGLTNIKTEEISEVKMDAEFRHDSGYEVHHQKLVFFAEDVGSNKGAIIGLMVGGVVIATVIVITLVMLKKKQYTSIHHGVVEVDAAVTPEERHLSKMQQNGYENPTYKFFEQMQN

C#CCCCOc1c(CN2CCN(Cc3ccccc3)CC2)cc(-c2cc(=O)c3ccccc3o2)cc1OC
inhibition [1]: 28.1%
inhibition (Cholinesterase [2]): 7.42%
inhibition at 20 µM [3]: 22.8%
inhibition [4]: 22.9%
inhibition at 20 µM [5]: 5.26%

C#CCCCOc1c(CN(C)Cc2ccccc2)cc(-c2cc(=O)c3ccccc3o2)cc1OC
inhibition (Cholinesterase [2]): 17.6%
inhibition at 20 µM [3]: 17.5%

C#CCOc1c(CN2CCCCC2)cc(-c2cc(=O)c3ccccc3o2)cc1OC
Activity [6]: 32.6%
Activity [7]: 76.3%
viability at 5 µM (SH-SY5Y [8]): 49.4%
inhibition [1]: 28.5%
Activity (SH-SY5Y [9]): Not toxic
inhibition at 25 µM (SH-SY5Y [10]): 47%
viability at 25 µM (SH-SY5Y [11]): 91.9%
Activity [12]: 14%
Activity (Acetylcholinesterase [13]): 71.3%
inhibition (Cholinesterase [2]): 89.9%
viability at 5 µM (SH-SY5Y [14]): 94.4%
inhibition at 5 µM (SH-SY5Y [15]): 51%
inhibition at 20 µM [3]: 50.8%
viability at 25 µM (SH-SY5Y [16]): 46.9%
Activity (Acetylcholinesterase [17]): 25.3%
inhibition [4]: 22.4%
Activity (Acetylcholinesterase [18]): 47.2%
Activity (Acetylcholinesterase [19]): 33.1%
IC50 [20]: 19.6 µM
IC50 (Cholinesterase [21]): 1950 nM
viability at 1 µM (SH-SY5Y [22]): 51.9%
inhibition at 1 µM (SH-SY5Y [23]): 82.8%
viability at 1 µM (SH-SY5Y [24]): 97.1%
Activity [25]: 58.9%

C#CCCCOc1c(CN2CCCCC2)cc(-c2cc(=O)c3ccccc3o2)cc1CN1CCCCC1
inhibition [1]: 18%
inhibition (Cholinesterase [2]): 13.7%
inhibition at 20 µM [3]: 19.7%
inhibition [4]: 12%

C#CCCCOc1c(CN2CCOCC2)cc(-c2cc(=O)c3ccccc3o2)cc1CN1CCOCC1
inhibition [1]: 26.9%
inhibition (Cholinesterase [2]): 1%
inhibition at 20 µM [3]: 18.1%
inhibition [4]: 23.9%

O=C(NCCC1CCN(Cc2ccccc2)CC1)c1coc2cc(OCc3ccccc3)ccc2c1=O
IC50 (Acetylcholinesterase [26]): 370 nM
IC50 (Cholinesterase [27]): 5.24 µM
IC50 [28]: 272 nM

C#CCCCOc1c(CN2CCOCC2)cc(-c2cc(=O)c3ccccc3o2)cc1OCC
inhibition (Cholinesterase [2]): 6.37%
inhibition at 20 µM [3]: 18.2%

C#CCCOc1c(CN2CCOCC2)cc(-c2cc(=O)c3ccccc3o2)cc1OCC
inhibition [1]: 23.7%
inhibition (Cholinesterase [2]): 4.42%
inhibition at 20 µM [3]: 6.89%
inhibition [4]: 24.6%

C#CCOc1c(CN2CCOCC2)cc(-c2cc(=O)c3ccccc3o2)cc1OCC
inhibition at 20 µM [3]: 8.37%

Oc1ccc(/C=C/c2cc(O)cc(O)c2)cc1
inhibition [29]: Active
inhibition [30]: Active
